Ba/F3 V617F tox = lowers viability of Ba/F3 cells expressing EpoR and JAK2V617F | ATP luminescence | inhibition, % at 5.6 µM | 220,000 compounds, 1.1% hits | AID 1446;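 active means inhibition above the campaign mean plus 3 SD over all tested compounds, cut at about 24% in these data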;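 further: cytokine-independent growth of Ba/F3 cells driven by EpoR plus mutant JAK2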
BaF3 parental = reduces parental Ba/F3 cell viability, JAK2V617F counter-screen. 220,000 compounds, 1.1% hits. AID 1486. inhibition, % at 5.6 µM. CellTiter-Glo ATP luminescence;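 active means inhibition above a per-campaign cutoff, the mean inhibition of all tested compounds plus 3 SD, cut at about 27% in these data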
Lmaj promast = inhibitors of Leishmania major promastigote growth; Leishmania major promastigotes, resazurin fluorescence viability; inhibition, % at 10 µM; 200,000 compounds, 9% hits; AID 1063; in the data active means inhibition above about 50%;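 further: promastigotes grown with compound for 44 hours at 28 °C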
b-catenin transl = beta-catenin nuclear translocation modulation; 190,000 compounds, 0.3% hits; nuclear translocation activity, % at 5 µM; HeLa beta-catenin nuclear translocation, immunofluorescence imaging;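 active means nuclear translocation activity above 50% at 5 µM, with a well cell count of 50 or more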;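 further: per-cell ratio of nuclear to cytoplasmic median beta-catenin stain intensity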
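Assay system: human HeLa cells, native beta-catenin; doses: 5 µM primary, 0.02–20 µM confirmation; incubation: compound treatment 24 h, 37°C, 5% CO2; technique: fluorescence imaging of beta-catenin antibody stain plus DAPI; measure: % activation, nuclear-to-cytoplasmic median beta-catenin signal ratio per cell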
APP transl inh = APP translation inhibition; SH-SY5Y APP 5'UTR-luciferase reporter, luminescence; inhibition, % at 2 µM; 190,000 compounds, 0.82% hits; AID 1285;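 active means inhibition above a set limit, derived from the sample mean plus 3 SD, cut at about 45% in these data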
MT stabilize HCS = microtubule stabilizers in HeLa cells; HeLa tubulin immunostaining HCS, 24 h; share of cells brighter than vehicle mean+2SD; 200,000 compounds, 0.83% hits; % tubulin-high responders, % at 10 µM;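 active means plate Z-score above 3 for both tubulin-high and condensed-nucleus cell shares, with cell loss under 80%, at 10 µM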;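 further: anti alpha tubulin signal scored within the nucleus-defined area of each cell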
Numbers stand for hits; - = inactive; . = not tested or not shown. Sampled rows, rich in hits. Any-hit rate of the full collection: about 9.6%.

SMILES	Ba/F3 V617F tox	BaF3 parental	Lmaj promast	b-catenin transl	APP transl inh	MT stabilize HCS
Cc1ccc(S(=O)(=O)Nc2ccc3c4c(cccc24)CC3)c(C)c1	-	-	-	.	-	42
COc1ccc(-c2csc(NC(=O)C3CCCCN3S(=O)(=O)c3ccccc3)n2)cc1 (stereo not drawn)	-	-	70	-	-	-
c1ccc(CNc2ccc(CNc3ncn[nH]3)cc2)cc1	-	-	64	.	-	-
Cc1ccc(C)c(OCc2nnc(NC(=O)c3ccc4c(c3)OCO4)s2)c1	-	-	.	-	.	.
COc1ccc(CCNC(=O)C2CCCN2S(=O)(=O)c2ccc(F)cc2)cc1OC (stereo not drawn)	-	-	-	-	-	-
CC1CCCCN1CC(O)COCCC12CC3CC(CC(C3)C1)C2 (stereo not drawn)	-	-	94	-	-	-
Cc1cc(NC(=O)c2ccccc2Cl)c(C(C)C)cc1O	-	-	-	-	-	-
O=C(OCCN1CCCCC1)c1ccc(Cl)cc1	-	-	-	.	.	-
C(#Cc1ccccc1)C[N+]1(CC#Cc2cccc3ccccc23)CCCC1	97	81	100	-	-	-
CC(C)n1nc(C(=O)OCn2nnc3ccccc3c2=O)c2ccccc2c1=O	-	-	-	-	-	-
CCN(CC)c1ccc(S(=O)(=O)N2CCOCC2)cc1NC(=O)CSc1n[nH]c(N)n1	-	-	.	-	.	.
O=c1c2c3c(sc2nc(NCCO)n1Cc1ccco1)CCCCC3	-	-	-	-	-	-
O=C(NCc1ccc2c(c1)OCO2)c1ccc(CSCc2ccc(Cl)cc2)o1	-	-	50.5	-	-	-
O=C1NN=C(c2ccc(Cl)cc2)CC1c1cccc(Br)c1 (stereo not drawn)	-	-	-	-	-	-
COc1ccc(Nc2nc3cc(C)ccc3cc2C#N)c(OC)c1	-	-	-	-	92	21
O=C(O)CCCCCNC(=O)c1cccc(Br)c1	-	-	-	-	-	-
COC(=O)c1cc(C(=O)OC)n(Cc2ccc(C)cc2)c1C	-	-	-	-	-	-
CCC(CC)C(=O)OCC(=O)Nc1cccc(S(=O)(=O)N(C)c2ccccc2)c1	-	-	-	-	-	-
COc1ccc(C2=CC(=O)CC(c3ccc(OC)cc3)C2)cc1 (stereo not drawn)	-	-	-	-	-	-
Clc1ccc(Cn2cccn2)cn1	-	-	-	-	-	-
O=C(/C=C/c1ccccc1)NC1CC2CCC1C2 (stereo not drawn)	-	-	53	-	-	-
CC(=O)Nc1ccc(S(=O)(=O)NCc2ccccn2)cc1	-	-	-	-	-	-
CC(C)OC(=O)CCCNc1ccc([N+](=O)[O-])cc1[N+](=O)[O-]	-	-	-	-	-	-
CCOc1cc(CNCCc2ccccc2)ccc1OCC(=O)NC(C)(C)C	-	-	99.8	-	-	-
Cn1nnnc1SCC(=O)Nc1ccc(Oc2ccccc2)cc1	-	-	92.7	.	-	-
SMILES	Ba/F3 V617F tox	BaF3 parental	Lmaj promast	b-catenin transl	APP transl inh	MT stabilize HCS
C=CCN(C(=O)c1ccccn1)C(C(=O)NCc1ccccc1)c1ccccc1F (stereo not drawn)	-	-	-	-	-	-
COc1ccc(CCNc2c(C)c(C)nc3ncnn23)cc1	51	58	-	-	-	30
CCOCCCNC(=S)NC1CC2CCC(C1)N2Cc1ccccc1 (stereo not drawn)	-	-	88.0	-	-	.
C/C(=N\Nc1ccc(C(F)(F)F)cn1)c1ccc(S(=O)(=O)NCc2ccco2)cc1	-	-	75.0	-	-	-
CS(=O)(=O)N1CCN(c2ccc(NC(=O)c3ccc([N+](=O)[O-])o3)cc2)CC1	-	-	94.7	-	65.6	-
O=C(Nc1nnc(/C=C/c2ccccc2)s1)c1ccco1	-	-	.	-	.	.
CCCCCC(=O)c1c(C)[nH]c(C(=O)OCC)c1C	-	-	-	-	-	-
Cc1cccc(CN2CCCC(C(=O)N3CCc4ccccc4C3)C2)c1 (stereo not drawn)	-	-	95.4	-	-	-
COc1cccc2cc(C(C)N(CCCN3CCOCC3)C(=O)Nc3ccccc3)oc12 (stereo not drawn)	-	-	81.7	-	-	-
O=C(Nc1ccc(Cl)cc1F)C1CCN(S(=O)(=O)c2cccnc2)CC1	-	-	73	-	-	-
CCOc1ccc(CCNC(=O)COC(=O)c2cc(OC)c(OC)c(OC)c2)cc1OCC	-	-	-	-	-	-
Cc1ccccc1N1C(=O)C(Oc2ccc(Cl)cc2)C1CNCCCOC(C)C (stereo not drawn)	-	-	93	-	-	-
O=S(=O)(/C=C/c1ccccc1)Oc1ccccc1	-	-	-	.	-	-
COc1cccc(/C=N/NC(=O)Cn2cnc3c2c(=O)n(C)c(=O)n3C)c1OC	-	-	.	-	.	.
COc1cc(CNc2ncn[nH]2)ccc1OCc1cccc(C)c1	-	-	-	-	-	-
CCOC(=O)C1=C(C)NC(SCC(=O)Nc2cc(C)on2)=C(C#N)C1c1cccs1 (stereo not drawn)	-	-	60	-	-	-
Cc1ccc(N2CCC(N3CCN(C4CCCCC4)C(CCO)C3)CC2)cc1 (stereo not drawn)	-	-	53	-	-	-
Nc1ccc(-c2nc3ccc(N)cc3[nH]2)cc1	-	-	-	-	-	-
CCc1ccccc1S(=O)(=O)Cc1ccc(C(=O)NCc2ccc3c(c2)OCO3)o1	-	-	-	.	-	-
Cc1ccc(-c2c(C(=O)N(C)Cc3ccccc3)oc(=O)c3ccccc23)cc1	-	-	82.2	-	-	-
N#Cc1c(Nc2ccccc2)sc(C(=O)c2ccc(F)cc2)c1N	-	-	65.5	.	-	-
Nc1nnc(SCc2cn3cc(Cl)ccc3n2)s1	-	-	-	-	-	-
Cc1cc(C)n(C(=O)c2cc3c(s2)CCCC3)n1	-	-	-	-	-	-
CC1(C)CC(NC(=O)c2sc3cc(Cl)ccc3c2Cl)CC(C)(C)N1	-	-	101	-	-	-
COc1ccc(N2CCN(CCNC(=O)c3ccc4c(c3)[nH]c(=S)n3c5ccccc5nc43)CC2)cc1	-	-	-	-	-	-
SMILES	Ba/F3 V617F tox	BaF3 parental	Lmaj promast	b-catenin transl	APP transl inh	MT stabilize HCS
C=CCN(C(=O)CN1CCOCC1)c1nc(C)c(-c2ccccc2)s1	-	27	-	-	-	-
COc1ccc(N2CCN(C(=O)CN(c3ccccc3)S(=O)(=O)c3ccc(OC)cc3)CC2)cc1	-	-	-	-	-	-
O=C(O)CCn1c2c(c3ccccc31)CCCC2	-	-	-	-	-	-
CC1CCC(NC(=O)C2CC(=O)N(c3ccc4c(c3)OCCO4)C2)CC1 (stereo not drawn)	-	-	-	-	-	-
Cc1cc(NC(=O)c2cc(-c3ccncc3)nc3c(C)cccc23)no1	41.4	50.4	-	.	83.6	36.6
CC1CCCCN1C(=O)/C=C/c1ccccc1[N+](=O)[O-] (stereo not drawn)	-	-	-	-	-	-

Assay outcomes deposited in PubChem BioAssay by several laboratories.
